Calls of active or inactive are those of the source. No cut-off for these calls is given here.

Assay [1] addresses T1, Prostaglandin G/H synthase 1 (Mus musculus) (UniProt P22437).
T1 sequence (whole entry): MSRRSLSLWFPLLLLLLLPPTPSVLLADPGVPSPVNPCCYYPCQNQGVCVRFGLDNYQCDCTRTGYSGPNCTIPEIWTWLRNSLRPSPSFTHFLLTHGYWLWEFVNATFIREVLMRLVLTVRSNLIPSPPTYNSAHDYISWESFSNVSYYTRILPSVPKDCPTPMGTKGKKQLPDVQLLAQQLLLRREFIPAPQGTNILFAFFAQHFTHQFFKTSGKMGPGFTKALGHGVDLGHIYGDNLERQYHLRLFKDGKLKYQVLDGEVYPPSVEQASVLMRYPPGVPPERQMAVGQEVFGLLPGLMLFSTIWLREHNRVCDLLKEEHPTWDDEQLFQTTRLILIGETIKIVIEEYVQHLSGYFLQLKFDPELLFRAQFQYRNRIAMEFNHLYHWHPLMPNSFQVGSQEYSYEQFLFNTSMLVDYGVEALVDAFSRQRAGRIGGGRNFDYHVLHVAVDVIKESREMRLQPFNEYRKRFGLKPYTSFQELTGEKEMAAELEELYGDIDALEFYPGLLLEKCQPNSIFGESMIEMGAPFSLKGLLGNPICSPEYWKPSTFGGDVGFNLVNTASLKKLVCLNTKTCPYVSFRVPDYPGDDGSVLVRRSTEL
In words: Activity at COX1 assessed as inhibition of arachidonic acid-induced PGE2 production in J774 cells at 100 uM. It counts as cell-based. An outline of the steps: (§1)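 Murine J774 macrophages were grown in DMEM with 10% FBS, adhered for 2 h at 37 °C, then switched to serum-free medium. Cells were pretreated with compound (0.01-100 µM, ethanol vehicle) for 15 min, then given 15 µM arachidonic acid for 30 min at 37 °C. Supernatant PGE2 was measured by radioimmunoassay. Triplicate wells; % inhibition vs control, mean of three experiments.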

Assay [2] deals with T1, Prostaglandin G/H synthase 1 (Mus musculus). The assay is described as follows: Activity at COX1 assessed as inhibition of arachidonic acid-induced PGE2 production in J774 cells at 0.01 uM. It counts as cell-based. The procedure, abridged:
as §1

For assay [3] the target is unchanged. The assay is described as follows: Activity at COX1 assessed as inhibition of arachidonic acid-induced PGE2 production in J774 cells at 1 uM. It is filed as cell-based. The procedure, abridged:
as §1

Assay [4] shares this target. The assay is described as follows: Activity at COX1 assessed as inhibition of arachidonic acid-induced PGE2 production in J774 cells at 10 uM. It counts as cell-based. An outline of the steps:
as §1

For assay [5] the target is unchanged. In words: Activity at COX1 assessed as inhibition of arachidonic acid-induced PGE2 production in J774 cells at 0.1 uM. It counts as cell-based. An outline of the steps: as §1
The test system of the next assay is Rattus norvegicus. In words: Gastric damage in rat at 100 mg/kg, po by GI damage assay. It is filed as functional. An outline of the steps:
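Rats (120-140 g) were fasted 18 h with water allowed, then dosed orally at 100 mg/kg; a vehicle group was included, six rats per group. After 5 h, stomachs were excised under pentobarbital. A blinded observer summed lesion lengths in mm per stomach. Analysis: Kruskal-Wallis with Dunn's post-test.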

Assay [6] has as its target T1, Prostaglandin G/H synthase 1 (Mus musculus). The assay is described as follows: Activity at COX1 assessed as inhibition of arachidonic acid-induced PGE2 production in J774 cells. It is filed as cell-based. An outline of the steps: as §1
Assay [7] concerns Mus musculus. In words: Antiinflammatory activity in carrageenan-induced mouse paw edema. It counts as functional, organism-based. An outline of the steps: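 Mice (18-20 g), lightly anesthetized with enflurane, were dosed 1 h before subplantar 1% carrageenan in the left footpad. Paw volume was read by hydroplethysmometer before injection and at 2, 4, 6, 24, 48 and 72 h. Edema was taken as the increase over basal volume.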

Assay [8] is filed under the species Mus musculus. In words: Analgesic activity in Swiss mouse by acetic acid-induced writhing test. It counts as functional, organism-based. The procedure, abridged:
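Male mice (25-30 g) received 0.6% acetic acid intraperitoneally and were caged singly. Writhes were counted over 15 min, starting from the first writhing movement.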
Background: An intraperitoneal irritant provokes the stretching counted in writhing tests.

For assay [9], the target named is T2, Prostaglandin G/H synthase 2 (Mus musculus) (UniProt Q05769).
T2 sequence (whole entry): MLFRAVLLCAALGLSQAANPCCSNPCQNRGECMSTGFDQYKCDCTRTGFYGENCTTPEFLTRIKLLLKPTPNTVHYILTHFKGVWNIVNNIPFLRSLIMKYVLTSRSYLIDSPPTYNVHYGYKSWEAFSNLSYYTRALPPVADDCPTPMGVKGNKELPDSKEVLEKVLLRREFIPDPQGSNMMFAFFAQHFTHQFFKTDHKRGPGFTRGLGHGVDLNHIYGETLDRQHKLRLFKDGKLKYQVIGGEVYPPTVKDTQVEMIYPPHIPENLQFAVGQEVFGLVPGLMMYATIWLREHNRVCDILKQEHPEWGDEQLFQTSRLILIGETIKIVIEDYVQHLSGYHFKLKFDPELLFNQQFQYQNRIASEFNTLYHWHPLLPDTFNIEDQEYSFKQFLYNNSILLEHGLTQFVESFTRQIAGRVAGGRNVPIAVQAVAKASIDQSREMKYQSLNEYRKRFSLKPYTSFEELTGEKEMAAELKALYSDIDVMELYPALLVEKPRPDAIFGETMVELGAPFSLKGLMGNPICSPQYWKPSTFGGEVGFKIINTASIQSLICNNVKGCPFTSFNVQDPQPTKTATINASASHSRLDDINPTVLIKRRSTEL
In words: Activity at COX2 assessed as inhibition of arachidonic acid-induced PGE2 production in LPS-stimulated J774 cells at 100 uM. It is filed as cell-based. An outline of the steps:
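J774 cells were induced with S. typhosa LPS (10 µg/mL, 24 h) to express COX-2. Medium was replaced with fresh medium holding 15 µM arachidonic acid, with or without compound (0.01-100 µM, ethanol vehicle), for 30 min at 37 °C. Supernatant PGE2 was measured by radioimmunoassay. Triplicate wells; % inhibition vs control, mean of three experiments.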

Assay [10] is filed under the species Mus musculus. In words: Analgesic activity in mouse by formalin paw licking assay at 15-45 mins. It counts as functional, organism-based. An outline of the steps:
(§2)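 Mice (18-20 g) were dosed 1 h before intraplantar 5% formalin (10 µL), given under light enflurane anesthesia. A blinded observer scored paw licking in two phases: 0-15 min and 15-45 min.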

The species named for assay [11] is Mus musculus. In words: Analgesic activity in mouse by formalin paw licking assay at 0-15 mins. It counts as functional, organism-based. The procedure, abridged:
as §2

With `CCOC(=O)Cc1c(C)n(C2CCN(C)CC2)c2ccc(OC(C)=O)cc12`, the result in assay [1], in [2], in [3], in assay [4] and in [5] was inactive.

A word on the inhibition: it is the drop in the measured response relative to a control, in per cent. Consider `COc1ccc2c(c1)c(CC(=O)O)c(C)n2C(=O)c1ccc(Cl)cc1` [INDOMETHACIN], for which the Activity is 50 mm in the assay on Rattus norvegicus and “Dose-dependent effect” in assay [6]. In the assay on Mus musculus [7], the outcome was Active. In addition, the inhibition in assay [1] was 88%; in assay [4] it was 75%.

With `Cc1c(CC(=O)O)c2cc(O)ccc2n1C1CCN(C)CC1`, the result in assay [1], in assay [2], in assay [3], in assay [4] and in [5] was inactive.

Turning to `CCOC(=O)Cc1c(C)n(C2CCN(C)CC2)c2ccc(OC)cc12`, the Activity entry in the assay filed under Mus musculus [8] was “Dose-dependent effect”; with Rattus norvegicus it was 0.6 mm; in assay [6], “Dose-dependent effect”. Moreover, the result in the assay with Mus musculus [7] and in the assay listed under Mus musculus [10] was Active. Also, the inhibition in assay [1] is 58%; in [9], 24%; in assay [4], 37%. The result in the assay filed under Mus musculus [11] was inactive.

For the molecule `COc1ccc2c(c1)c(CC(=O)O)c(C)n2C1CCN(C)CC1`, the Activity entry (in the assay listed under Mus musculus [8]; in [6]) was “Dose-dependent effect” each time. For the same molecule, the result with Rattus norvegicus and in the assay filed under Mus musculus [11] was inactive. The result in the assay on Mus musculus [7] and in the assay listed under Mus musculus [10] was Active. For the same molecule, the inhibition in assay [1] is 64%; in assay [4] it was 57%.

Source of the values: ChEMBL document CHEMBL1138850, “Synthesis of 2-methyl-3-indolylacetic derivatives as anti-inflammatory agents that inhibit preferentially cyclooxygenase 1 without gastric damage” (2006).
